Rpn11 inh = Rpn11 (human) deubiquitinase inhibition; human 26S proteasome, Ub4-pepOG fluorescence polarization; 20S core pre-blocked with epoxomicin; O00487; calls only at 20 µM; 360,000 compounds, 0.59% hits;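 active means inhibition at 20 µM, scaled to each plate's controls, above about 33%, limit read from the data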
TPT1 inhibitor = blocks Candida albicans tRNA 2'-phosphotransferase. recombinant caTPT1, FP RNA substrate dephosphorylation. inhibition, % at 5 µM. 300,000 compounds, 0.81% hits;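 active means inhibition above the mean of all tested compounds plus 3 SD, set per screening campaign, cut at about 24% in these data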;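 further: plate controls were DMSO alone for no effect and ferristatin control at 100 nM for full effect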
CSN inh = blocks human CSN-mediated cullin deneddylation | Q92905 | Purified CSN, SCF-Nedd8-OG deneddylation, fluorescence polarization | inhibition, % at 12.5 µM | 360,000 compounds, 0.38% hits;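 active means pattern-corrected inhibition above about 35%, with an unprinted fluorescence ratio check between 0.5 and 1.5, limit read from the data, passing the limit was not always enough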;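 further: 0% = enzyme with substrate and 100% = substrate without enzyme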
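Material: human Csn5 produced in HEK293T cells; Input: enzyme 0.24 nM; Reagent: SCFSkp2-Nedd8OG substrate at 10 nM final; Dosing: 12.5 µM compound; Incubation: 90 min reaction at room temperature; Detection: fluorescence polarization of the substrate; Evaluation: % inhibition of substrate cleavage by Csn5; Control set: substrate-only high control, full reaction low control.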
HNF4A DNA FP = change in binding of human HNF4 alpha to DNA | 360,000 compounds, 0.3% hits | P41235 | AID 1224865 | activity change, % at 10 µM | HNF4a-FITC DNA binding, fluorescence polarization, 1 h; in the data active means activity change above about 30%, passing the limit was not always enough
Target sequence (P41235 whole entry, looked up): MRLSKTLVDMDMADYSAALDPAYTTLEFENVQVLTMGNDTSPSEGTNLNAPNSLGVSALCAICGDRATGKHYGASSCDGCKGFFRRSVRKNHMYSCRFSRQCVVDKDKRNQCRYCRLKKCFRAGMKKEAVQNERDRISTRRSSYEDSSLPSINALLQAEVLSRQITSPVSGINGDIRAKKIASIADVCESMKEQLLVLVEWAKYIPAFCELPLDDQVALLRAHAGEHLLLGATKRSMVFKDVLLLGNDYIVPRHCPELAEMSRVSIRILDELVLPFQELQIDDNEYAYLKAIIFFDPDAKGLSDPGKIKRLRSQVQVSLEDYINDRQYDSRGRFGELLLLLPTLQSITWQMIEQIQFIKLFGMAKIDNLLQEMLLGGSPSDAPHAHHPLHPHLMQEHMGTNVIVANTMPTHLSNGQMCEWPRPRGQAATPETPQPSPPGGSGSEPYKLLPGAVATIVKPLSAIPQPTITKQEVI
caTPT1 confirm = TPT1 (C. albicans) inhibition, confirmation; AID 2149; shares compounds with TPT1 inhibitor; inhibition, % at 5 µM; 2,400 compounds, 74% hits; recombinant caTPT1, fluorescence polarization, RNase T1 coupled;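 active means inhibition above the primary screen limit, the mean inhibition of all tested compounds plus 3 SD, cut at about 25% in these data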
RNase T1 counter = counter-screen for TPT1 inhibitors: inhibitors of Aspergillus oryzae RNase T1; shares compounds with TPT1 inhibitor; RNase T1 cleavage, fluorescence polarization, 1536-well; inhibition, % at 5 µM; 2,400 compounds, 83% hits; AID 2153;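 active means inhibition above the solvent-only control well mean plus 3 SD, limit set per screening run, cut at about 23% in these data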;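 further: plate controls were DMSO wells with enzyme for no effect and wells without RNase T1 for full effect; inhibitors block cleavage so intact labeled substrate keeps polarization high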
Target sequence (P00651 whole entry, looked up): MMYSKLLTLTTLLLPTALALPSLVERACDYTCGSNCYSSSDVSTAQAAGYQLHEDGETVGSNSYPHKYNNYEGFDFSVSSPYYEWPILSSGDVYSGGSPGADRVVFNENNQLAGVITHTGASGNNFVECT
Rpn11 inh conf = confirmation of human proteasome Rpn11 inhibitors; shares compounds with Rpn11 inh; purified human 26S proteasome, Ub4-pepOG fluorescence polarization; proteasome pretreated with epoxomicin; inhibition, % at 20 µM; 1,900 compounds, 29% hits
MMP-2 inh = blocks human MMP-2, flagging nonselective RPN11 hits; shares compounds with Rpn11 inh; recombinant MMP-2, FRET peptide cleavage fluorescence; inhibition, % at 20 µM; 1,900 compounds, 4% hits; AID 602330;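 further: human MMP-2 activated beforehand with APMA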
Thrombin FP = counter-screen for RPN11 inhibitors: inhibition of bovine thrombin; shares compounds with Rpn11 inh; bovine thrombin cleavage of Ub4-pepOG, fluorescence polarization; inhibition, % at 20 µM; 1,900 compounds, 13% hits; AID 602333;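 active means mean inhibition at least 40% at 20 µM, or signal 3 deviations below plate average, so some actives read negative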;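 further: plate controls were thrombin with DMSO for no effect and buffer wells lacking thrombin for full effect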
The depositor's hits bear a star. In the library only some 1.5% were active in any assay of this set; here they are far more common. Unless noted, no stated cut-off is given here; in the data, active means inhibition above about 40%; inactive means the rest.

What do the screens show for `O=C(O)c1ccc(/C=C2\CCCc3c2nc2ccccc2c3C(=O)O)cc1`?
Rpn11 inh: inactive; TPT1 inhibitor: -5; CSN inh: 5; HNF4A DNA FP: 4

What do the screens show for `N#CC1=C(N)Oc2cc(O)ccc2C1c1cccnc1` (centres undefined)?
Rpn11 inh: inactive; TPT1 inhibitor: 8; CSN inh: 6; HNF4A DNA FP: 9

What do the screens show for `CN1CCN(c2nc(-c3cccnc3)nc3ccccc23)CC1`?
Rpn11 inh: inactive; TPT1 inhibitor: 2; CSN inh: -1; HNF4A DNA FP: -2

Results for COc1cc(OC)c(OC)cc1/C=C1\Oc2cc(OS(C)(=O)=O)ccc2C1=O ?
Rpn11 inh: active; TPT1 inhibitor: 75*; CSN inh: 55*; HNF4A DNA FP: 73*; caTPT1 confirm: 71*; RNase T1 counter: 78*; Rpn11 inh conf: 69*; MMP-2 inh: 5; Thrombin FP: -12

How did Cc1occc(=O)c1OC(=O)Nc1ccc(Cl)c(Cl)c1 do in these assays?
Rpn11 inh: active; TPT1 inhibitor: 3; CSN inh: -13; HNF4A DNA FP: 5

What do the screens show for `CC(C)Sc1nc2sc(-c3ccccc3)cc2c(=O)n1N`?
Rpn11 inh: inactive; TPT1 inhibitor: -3; CSN inh: 3; HNF4A DNA FP: 2

Results for CN1CCc2c(sc3c2C(=O)NC(/C=C\c2ccccc2)N3)C1 (centres undefined) ?
TPT1 inhibitor: 22; CSN inh: 19; HNF4A DNA FP: 9

Results for Cc1ccc(-c2cc(C(=O)N3CCCc4ccccc43)c3ccccc3n2)cc1 ?
Rpn11 inh: inactive; TPT1 inhibitor: 1; CSN inh: 2; HNF4A DNA FP: 0

What do the screens show for `O=c1c2c3c(sc2ncn1Cc1ccc(F)cc1)CCC3`?
Rpn11 inh: inactive; TPT1 inhibitor: 27*; CSN inh: 4; HNF4A DNA FP: 11; caTPT1 confirm: 26*; RNase T1 counter: 34*

What do the screens show for `CC(=O)C1=C(C)NC(SCC(=O)c2ccc(-c3ccccc3)cc2)=C(C#N)C1c1cccnc1` (centres undefined)?
TPT1 inhibitor: 30*; caTPT1 confirm: 39*; RNase T1 counter: 50*

Results for CN1CCc2c(sc(NC(=O)c3ccc4ccccc4c3)c2C(N)=O)C1 ?
TPT1 inhibitor: 34*; CSN inh: 33; HNF4A DNA FP: 32; caTPT1 confirm: 25*; RNase T1 counter: 34*

What do the screens show for `Cc1ccc(C)c(N2N=C(C(=O)OCc3nnc(-c4ccccc4Br)o3)CCC2=O)c1`?
Rpn11 inh: inactive; CSN inh: 2; HNF4A DNA FP: 5

Results for Cc1ccc(NC(=O)CO/N=C/c2ccc(N(C)C)cc2)cc1 ?
Rpn11 inh: active; TPT1 inhibitor: 93*; CSN inh: 50*; HNF4A DNA FP: 72*; caTPT1 confirm: 106*; RNase T1 counter: 113*; Rpn11 inh conf: 108*; MMP-2 inh: -44; Thrombin FP: 96*

How did CCCCCCc1cc2cc(C(N)=O)c(=N)oc2cc1O do in these assays?
TPT1 inhibitor: 67*; caTPT1 confirm: 8; RNase T1 counter: 22*

How did C/C(=N\NS(=O)(=O)c1ccc(Cl)c([N+](=O)[O-])c1)c1ccc(C)o1 do in these assays?
Rpn11 inh: inactive; TPT1 inhibitor: -4; CSN inh: 2; HNF4A DNA FP: 3

What do the screens show for `O=C(NC1CCCCCC1)c1ccc(Cl)c(S(=O)(=O)N2CCOCC2)c1`?
Rpn11 inh: inactive; TPT1 inhibitor: -2; CSN inh: -1; HNF4A DNA FP: 1

What do the screens show for `C=CC[n+]1c(-c2ccc(OC)c(OC)c2)csc1NNC(=O)Nc1ccccc1`?
Rpn11 inh: active; TPT1 inhibitor: 25*; CSN inh: 10; HNF4A DNA FP: 1; caTPT1 confirm: 7; RNase T1 counter: 11; Rpn11 inh conf: -3; MMP-2 inh: 48*; Thrombin FP: 1

Results for Cc1cc(C(=O)c2cccs2)c(N)s1 ?
Rpn11 inh: active; TPT1 inhibitor: 35*; CSN inh: 24; HNF4A DNA FP: 19; caTPT1 confirm: 40*; RNase T1 counter: 49*; Rpn11 inh conf: 50*; MMP-2 inh: -26; Thrombin FP: 39

What do the screens show for `COC(=O)c1cc(Br)c(=O)n(CCc2ccc(O)cc2)c1`?
Rpn11 inh: inactive; TPT1 inhibitor: -2; CSN inh: 4; HNF4A DNA FP: 1

How did Nc1c(C(=O)O)sc2nc(-c3ccc(F)cc3)cc(-c3ccccc3)c12 do in these assays?
Rpn11 inh: active; TPT1 inhibitor: 29*; CSN inh: -1; HNF4A DNA FP: 18; caTPT1 confirm: 13; RNase T1 counter: 22*; Rpn11 inh conf: 6; MMP-2 inh: 5; Thrombin FP: -3

What do the screens show for `CN(C)c1ccc(/C=C(\NC(=O)c2ccccc2)C(=O)N/N=C/c2ccc(C(=O)O)cc2)cc1`?
Rpn11 inh: inactive; TPT1 inhibitor: 33*; CSN inh: 4; HNF4A DNA FP: 4; caTPT1 confirm: 20; RNase T1 counter: 29*

What do the screens show for `COc1cccc(/C=C2\Oc3cc(OCC(=O)N4CCC[C@H]4C(=O)O)ccc3C2=O)c1`?
Rpn11 inh: inactive; TPT1 inhibitor: 5; CSN inh: 5; HNF4A DNA FP: -4

Compound activity (PubChem BioAssay)
